PAX8 inh HTS – lowers PAX8-driven luciferase in RMG-I cells; 1.2% of 360,000 active; AID 652154; inhibition, % at 12.6 µM; RMG-I TPO-luciferase reporter, SteadyGlo, 24 h;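 active = mean replicate inhibition at least 60% with every replicate also reaching 60%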;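 note: luciferase light reporting Pax8 driven TPO promoter activity; plate controls were median of neutral control wells for no effect and mitoxantrone controls for full effect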
XiGFP reactiv – X-chromosome reactivation activator | XiGFP mouse fibroblasts, % GFP-positive cells imaging, 3 d; cells co-treated with 5-aza-dC sensitizer; scaled so ellipticine positive control = 100% | activation, % at 7.58 µM | 0.055% of 360,000 active;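 active = mean normalized replicate activation at least 10% and every replicate at or above 10%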;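 note: 0% = median of on-plate neutral control wells and 100% = ellipticine 6 µM median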
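Material: XiGFP fibroblasts, SV40-immortalized; Buffer or medium: DMEM containing 5-aza-dC; Compound dosing: single point; Times: 3 days compound exposure.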
EWS-Fli block – blocks EWS/Fli oncoprotein-driven transcription; inhibition, % at 12.6 µM; A673 NR0B1-luciferase reporter, viability-normalised; 0.67% of 350,000 active; AID 651661;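 active = mean inhibition of at least 50% after viability correction, with every replicate also passing that limit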;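 note: firefly luciferase signal divided by Alamar Blue viability fluorescence both relative to DMSO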
MLL AF4-AF9 inh – blocks AF4 peptide binding to human AF9; P42568; AlphaScreen, biotin-AF4 peptide binding to FLAG-AF9; inhibition, % at 10 µM; 0.47% of 350,000 active; AID 651704;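 active = every replicate reaching a set inhibition limit, whatever the replicate mean, cut at about 25% in these data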;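 note: 0% = plate neutral control median and 100% = total signal loss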
Target sequence (P42568 whole entry, looked up): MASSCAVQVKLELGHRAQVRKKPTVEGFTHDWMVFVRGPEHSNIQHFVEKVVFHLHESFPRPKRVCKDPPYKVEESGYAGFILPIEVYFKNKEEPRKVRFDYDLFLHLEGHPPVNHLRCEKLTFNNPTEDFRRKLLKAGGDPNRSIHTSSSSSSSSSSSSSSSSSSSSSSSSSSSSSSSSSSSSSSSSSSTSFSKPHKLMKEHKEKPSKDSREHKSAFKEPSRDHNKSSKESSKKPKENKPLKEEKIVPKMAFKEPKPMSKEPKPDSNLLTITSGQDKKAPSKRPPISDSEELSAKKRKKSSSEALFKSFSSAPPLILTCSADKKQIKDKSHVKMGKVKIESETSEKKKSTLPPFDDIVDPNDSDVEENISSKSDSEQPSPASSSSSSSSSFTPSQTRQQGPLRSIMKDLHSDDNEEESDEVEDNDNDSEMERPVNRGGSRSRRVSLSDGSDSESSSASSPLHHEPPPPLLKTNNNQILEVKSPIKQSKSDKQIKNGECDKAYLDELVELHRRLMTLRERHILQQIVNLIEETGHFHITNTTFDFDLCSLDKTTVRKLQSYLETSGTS
INS-1E GSIS act – primary screen for activators of insulin secretion dependent on glucose, INS-1E cells, GLuc reporter luminescence. activation, % at 16.6 µM. AID 743287. INS-1E GLuc reporter insulin secretion, 2-3 h. 0.61% of 370,000 active;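 active = lowest replicate activation of at least 40%, so every replicate reaches that level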;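 note: 0% = median of neutral control wells and 100% = median of IBMX positive control wells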
PGC1a acetyl inh – lowers PGC1a acetylation signal in U2OS cells. AlphaScreen anti-acetyl-lysine; with virally co-expressed GCN5 acetyltransferase. inhibition, % at 15.6 µM. 0.17% of 350,000 active;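 active = every replicate shows inhibition of at least 40%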;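 note: 0% = neutral control wells and 100% = positive control wells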
Active calls of the source: *; / = no result shown. This is a sample that favours compounds with a hit; in the whole collection about 2.1% have one here.

SMILES	PAX8 inh HTS	XiGFP reactiv	EWS-Fli block	MLL AF4-AF9 inh	INS-1E GSIS act	PGC1a acetyl inh
COc1ccc(/C=C2\COc3ccccc3C2=O)cc1OC	-15	0	/	/	1	/
O=S(=O)(NCC1CCCO1)c1ccc(Cl)cc1 (centres undefined)	28	0	-2	1	2	-3
O=C(c1ccccc1)c1ccccc1N1C(=O)C=CC1=O	53	0	2	6	192*	-33
Cc1cccc2[nH]c3c(N4CC=C(c5ccc(F)cc5)CC4)ncnc3c12	15	0	-9	0	41*	-5
COc1cccc(/C=N/NC(=S)Nc2cccc(C(=O)O)c2)c1O	12	0	61*	-3	7	/
O=[N+]([O-])c1cc([N+](=O)[O-])c2cc3ccccc3nc2c1	27	0	72*	7	-4	/
CCC(=O)NC(c1cc(Cl)c2cccnc2c1O)C(C)C (centres undefined)	46	0	14	8	7	13
CCN(CC)CCOC(=O)c1ccc(N/C=C(/C#N)c2nc(-c3ccc(OC)c(OC)c3)cs2)cc1	-24	0	7	6	56*	/
C[C@@H]1CN([C@@H](C)CO)C(=O)Cc2cc(NC(=O)Nc3ccc(C(F)(F)F)cc3)ccc2O[C@H]1CN(C)Cc1ccc(C(F)(F)F)cc1	64*	0	9	1	16	6
CCOc1cc(C(=O)OCC(=O)Nc2cc(C)on2)cc(OCC)c1OCC	/	/	/	/	76*	7
COc1ccc(CCNC(=O)c2ccccc2C(=O)NCCc2ccc(OC)c(OC)c2)cc1OC	-10	0	-6	-3	10	-10
CC(=O)Nc1ccc(C(=O)Nc2nc(-c3ccccn3)cs2)cc1	0	0	-13	1	-4	5
Cc1ccc2nc3n(c(=O)c2c1)-c1cc2ccccc2cc1C(=O)NC3Cc1ccc(O)cc1 (centres undefined)	50	0	62*	0	-12	-2
CCCCCCCCCn1c2c(c(=N)c3c1CCC3)CCCC2	/	/	/	/	/	33
CC(C)c1[nH]nc2c1C(c1ccc(F)cc1)NC2=O (centres undefined)	-15	1	-11	/	25	/
CCOc1ccc(C(CN2CCOCC2)C(C)=O)cc1OC (centres undefined)	102*	0	7	1	-5	/
C[C@H](CO)N1C[C@H](C)[C@H](CN(C)Cc2ccc(C(F)(F)F)cc2)OCCCC[C@H](C)Oc2ccc(NC(=O)CCC(F)(F)F)cc2C1=O	77*	0	4	5	-13	-8
C[C@@H]1CCCCO[C@@H](CN(C)C(=O)C2CCCCC2)[C@@H](C)CN([C@@H](C)CO)C(=O)c2cc(NC(=O)c3ccccc3)ccc2O1	/	-1	1	-1	-17	5
COc1ccc(COC[C@]23NC(=O)N[C@H](c4ccccc4O2)[C@H]3CO)cc1	-3	/	-4	26*	/	0
COc1ccc([C@H]2CC(=O)C=C(c3cc(C)ccc3OC)C2)cc1	19	0	60*	1	-15	/
CN1c2ccc(C#Cc3cccnc3)cc2[C@@H]2[C@@H](CCN2C(=O)C2CCC2)[C@H]1CO	7	0	-10	10	16	-13
COc1ccccc1CNC(=O)C[C@H]1C[C@H]2c3cc(N(C)C)ccc3O[C@H]2[C@@H](CO)O1	6	0	-7	1	-36	-3
COc1ccc(OC)c(C(=O)c2ccc([N+](=O)[O-])cc2)c1	-22	0	-3	13	58*	8
O=C(Nc1ccccc1NC(=O)NC1CCCCC1)NC1CCCCC1	/	/	/	/	-5	-8
C/C(=N/NC(=O)c1ccc(Br)s1)c1ccncc1	-77	0	/	-8	50*	/
O=C(Cc1ccncc1)Nc1ccc2c(c1)[C@H]1C[C@H](CC(=O)N3CCc4ccccc4C3)O[C@H](CO)[C@H]1O2	-55	0	14	25*	5	3
CC(O)CNc1nc2sc3c(c2c(=O)n1CCc1ccccc1)CCCCC3 (centres undefined)	-19	0	-23	7	-12	/
